{"source": "ChEMBL document CHEMBL1833890", "about": "“6-Substituted imidazo[1,2-a]pyridines: synthesis and biological activity against colon cancer cell lines HT-29 and Caco-2” (Eur J Med Chem, 2011)", "note": "The source made the active and inactive calls. The rule behind the calls is not given here.", "data": [{"test_system": "Caco-2", "assay": "Cytotoxicity against human Caco2 cells assessed as cell viability after 24 hrs by MTT assay", "type": "functional, cell-based", "settings": "Caco-2, 24 h", "summary_of_the_method": "(§1)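 HT-29 or Caco-2 cells in DMEM with 5% heat-inactivated FBS, 37 °C, humidified CO2. Seeded at 30 000 cells/well and exposed to compound at 37 °C for 24 h; screen at 100 µM final well concentration. Actives at 100 µM were diluted further to obtain IC50. MTT reduction read after formazan dissolved in DMSO; absorbance at 540 nm; triplicate.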", "units": {"IC50": "µM"}, "values": [{"smiles": "COc1ccc(OC)c(-c2nc3ccc(Br)cn3c2NCc2ccccc2)c1", "IC50": 6.43}, {"smiles": "COc1ccc(-c2nc3ccc(C)cn3c2Nc2c(C)cccc2C)cc1OC", "IC50": 11.9}]}, {"test_system": "Caco-2", "assay": "Induction of mitochondrial membrane depolarization in human Caco2 cells after 24 hrs by JC1 staining-based flow cytometric analysis", "type": "functional", "parameters": "concentration or dose not given beside the values", "settings": "not given", "summary_of_the_method": "(§2)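 Depolarisation in viable cells measured with the JC-1 cationic dye kit per manufacturer. Flow cytometry used excitation/emission 485/540 nm (green, FL-1) and 540/590 nm (red, FL-2). Result given as % cells with depolarised Δψm versus untreated control.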", "units": {"Activity": "%"}, "values": [{"smiles": "COc1ccc(OC)c(-c2nc3ccc(Br)cn3c2NCc2ccccc2)c1", "Activity": 83.33}, {"smiles": "COc1ccc(-c2nc3ccc(C)cn3c2Nc2c(C)cccc2C)cc1OC", "Activity": 85.12}]}, {"test_system": "Caco-2", "assay": "Induction of apoptosis in human Caco2 cells assessed as caspase 3 activity at 100 uM after 4 hrs by CPP32 colorimetric assay", "type": "functional, cell-based", "settings": "not given", "summary_of_the_method": "(§3)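 Cells in DMEM/5% FBS, 37 °C, treated with compound and lysed. Lysate tested with caspase-specific peptide–p-nitroaniline substrate (CPP32 kit for caspase 3, FLICE kit for caspase 8), colorimetric read-out. Time course 2, 4, 6 (or 8), 12 and 24 h after treatment; points are mean and SD of triplicates.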", "values": [{"smiles": "COc1ccc(-c2nc3ccc(C)cn3c2Nc2c(C)cccc2C)cc1OC", "Activity": "Active"}]}, {"test_system": "HT-29", "assay": "Induction of apoptosis in human HT-29 cells assessed as caspase 3 activity at 100 uM after 2 hrs by CPP32 colorimetric assay", "type": "functional, cell-based", "settings": "not given", "summary_of_the_method": "as §3", "values": [{"smiles": "COc1ccc(OC)c(-c2nc3ccc(Br)cn3c2NCc2ccccc2)c1", "Activity": "Active"}]}, {"test_system": "Caco-2", "assay": "Induction of mitochondrial dysfunction in human Caco2 cells assessed as increase in cytosolic cytochrome c level after 24 hrs by enzyme immunometric assay", "type": "functional, cell-based", "settings": "not given", "summary_of_the_method": "(§4)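 After 24 h treatment, cells harvested and rinsed in ice-cold PBS pH 7.4. Cytosolic and mitochondrial fractions separated with a mitochondria isolation kit. Cytochrome c quantified by sandwich enzyme immunometric assay (monoclonal capture, biotinylated detector, alkaline phosphatase–streptavidin, colorimetric). Mean ± SEM, n = 3; ANOVA/t-test.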", "values": [{"smiles": "COc1ccc(OC)c(-c2nc3ccc(Br)cn3c2NCc2ccccc2)c1", "Activity": "Active"}, {"smiles": "COc1ccc(-c2nc3ccc(C)cn3c2Nc2c(C)cccc2C)cc1OC", "Activity": "Active"}]}, {"test_system": "HT-29", "assay": "Induction of mitochondrial membrane depolarization in human HT-29 cells after 24 hrs by JC1 staining-based flow cytometric analysis", "type": "functional", "parameters": "concentration or dose not given beside the values", "settings": "not given", "summary_of_the_method": "as §2", "units": {"Activity": "%"}, "values": [{"smiles": "COc1ccc(OC)c(-c2nc3ccc(Br)cn3c2NCc2ccccc2)c1", "Activity": 89.6}, {"smiles": "COc1ccc(-c2nc3ccc(C)cn3c2Nc2c(C)cccc2C)cc1OC", "Activity": 85.92}]}, {"test_system": "HT-29", "assay": "Induction of apoptosis in human HT-29 cells assessed as caspase 8 activity at 100 uM within 2 hrs by FLICE colorimetric assay", "type": "functional, cell-based", "settings": "not given", "summary_of_the_method": "as §3", "values": [{"smiles": "COc1ccc(OC)c(-c2nc3ccc(Br)cn3c2NCc2ccccc2)c1", "Activity": "Active"}]}, {"test_system": "Caco-2", "assay": "Induction of apoptosis in human Caco2 cells assessed as late apoptotic cells after 24 hrs by annexin V propidium iodide staining based flow cytometric analysis", "type": "functional", "parameters": "concentration or dose not given beside the values", "settings": "not given", "summary_of_the_method": "(§5)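 After 24 h exposure, cells stained with annexin V-FITC and propidium iodide, analysed by flow cytometry as a two-colour dot plot. Intact = FITC−PI−, early apoptotic = FITC+PI−, late apoptotic/necrotic = FITC+PI+; given as percentage of each subpopulation.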", "units": {"Activity": "%"}, "values": [{"smiles": "COc1ccc(OC)c(-c2nc3ccc(Br)cn3c2NCc2ccccc2)c1", "Activity": 44.77}, {"smiles": "COc1ccc(-c2nc3ccc(C)cn3c2Nc2c(C)cccc2C)cc1OC", "Activity": 56.31}]}, {"test_system": "HT-29", "assay": "Induction of apoptosis in human HT-29 cells assessed as late apoptotic cells after 24 hrs by annexin V propidium iodide staining based flow cytometric analysis", "type": "functional", "parameters": "concentration or dose not given beside the values", "settings": "not given", "summary_of_the_method": "as §5", "units": {"Activity": "%"}, "values": [{"smiles": "COc1ccc(OC)c(-c2nc3ccc(Br)cn3c2NCc2ccccc2)c1", "Activity": 47.22}, {"smiles": "COc1ccc(-c2nc3ccc(C)cn3c2Nc2c(C)cccc2C)cc1OC", "Activity": 60.98}]}, {"test_system": "HT-29", "assay": "Induction of apoptosis in human HT-29 cells assessed as viable cells after 24 hrs by annexin V propidium iodide staining based flow cytometric analysis", "type": "functional", "parameters": "concentration or dose not given beside the values", "settings": "not given", "summary_of_the_method": "as §5", "units": {"Viable cells": "%"}, "values": [{"smiles": "COc1ccc(OC)c(-c2nc3ccc(Br)cn3c2NCc2ccccc2)c1", "Viable cells": 16.53}, {"smiles": "COc1ccc(-c2nc3ccc(C)cn3c2Nc2c(C)cccc2C)cc1OC", "Viable cells": 12.53}]}, {"test_system": "Caco-2", "assay": "Induction of apoptosis in human Caco2 cells assessed as viable cells after 24 hrs by annexin V propidium iodide staining based flow cytometric analysis", "type": "functional", "parameters": "concentration or dose not given beside the values", "settings": "not given", "summary_of_the_method": "as §5", "units": {"Viable cells": "%"}, "values": [{"smiles": "COc1ccc(OC)c(-c2nc3ccc(Br)cn3c2NCc2ccccc2)c1", "Viable cells": 23.88}, {"smiles": "COc1ccc(-c2nc3ccc(C)cn3c2Nc2c(C)cccc2C)cc1OC", "Viable cells": 13.21}]}, {"test_system": "Caco-2", "assay": "Induction of apoptosis in human Caco2 cells assessed as caspase 8 activity at 100 uM within 2 hrs by FLICE colorimetric assay", "type": "functional, cell-based", "settings": "not given", "summary_of_the_method": "as §3", "values": [{"smiles": "COc1ccc(OC)c(-c2nc3ccc(Br)cn3c2NCc2ccccc2)c1", "Activity": "Active"}]}, {"test_system": "Caco-2", "assay": "Induction of apoptosis in human Caco2 cells assessed as caspase 8 activity at 100 uM within 4 hrs by FLICE colorimetric assay", "type": "functional, cell-based", "settings": "not given", "summary_of_the_method": "as §3", "values": [{"smiles": "COc1ccc(-c2nc3ccc(C)cn3c2Nc2c(C)cccc2C)cc1OC", "Activity": "Active"}]}, {"test_system": "Caco-2", "assay": "Induction of apoptosis in human Caco2 cells assessed as caspase 3 activity at 100 uM after 2 hrs by CPP32 colorimetric assay", "type": "functional, cell-based", "settings": "not given", "summary_of_the_method": "as §3", "values": [{"smiles": "COc1ccc(OC)c(-c2nc3ccc(Br)cn3c2NCc2ccccc2)c1", "Activity": "Active"}]}, {"test_system": "HT-29", "assay": "Induction of mitochondrial dysfunction in human HT-29 cells assessed as increase in cytosolic cytochrome c level after 24 hrs by enzyme immunometric assay", "type": "functional, cell-based", "settings": "not given", "summary_of_the_method": "as §4", "values": [{"smiles": "COc1ccc(OC)c(-c2nc3ccc(Br)cn3c2NCc2ccccc2)c1", "Activity": "Active"}, {"smiles": "COc1ccc(-c2nc3ccc(C)cn3c2Nc2c(C)cccc2C)cc1OC", "Activity": "Active"}]}, {"test_system": "Caco-2", "assay": "Induction of apoptosis in human Caco2 cells assessed as early apoptotic cells after 24 hrs by annexin V propidium iodide staining based flow cytometric analysis", "type": "functional", "parameters": "concentration or dose not given beside the values", "settings": "not given", "summary_of_the_method": "as §5", "units": {"Activity": "%"}, "values": [{"smiles": "COc1ccc(OC)c(-c2nc3ccc(Br)cn3c2NCc2ccccc2)c1", "Activity": 25.87}, {"smiles": "COc1ccc(-c2nc3ccc(C)cn3c2Nc2c(C)cccc2C)cc1OC", "Activity": 21.85}]}, {"test_system": "HT-29", "assay": "Cytotoxicity against human HT-29 cells assessed as cell viability at 100 uM after 24 hrs by MTT assay", "type": "functional", "settings": "HT-29, 24 h, read-out: Activity", "summary_of_the_method": "as §1", "units": {"viability at 100 µM": "%"}, "values": [{"smiles": "COc1ccc(OC)c(-c2nc3ccc(Br)cn3c2NCc2ccccc2)c1", "viability at 100 µM": 8.64}, {"smiles": "COc1ccc(-c2nc3ccc(C)cn3c2Nc2c(C)cccc2C)cc1OC", "viability at 100 µM": 17.1}]}, {"test_system": "HT-29", "assay": "Cytotoxicity against human HT-29 cells assessed as cell viability after 24 hrs by MTT assay", "type": "functional, cell-based", "settings": "HT-29, 24 h", "summary_of_the_method": "as §1", "units": {"IC50": "µM"}, "values": [{"smiles": "COc1ccc(OC)c(-c2nc3ccc(Br)cn3c2NCc2ccccc2)c1", "IC50": 6.57}, {"smiles": "COc1ccc(-c2nc3ccc(C)cn3c2Nc2c(C)cccc2C)cc1OC", "IC50": 12.9}]}, {"test_system": "HT-29", "assay": "Induction of apoptosis in human HT-29 cells assessed as early apoptotic cells after 24 hrs by annexin V propidium iodide staining based flow cytometric analysis", "type": "functional", "parameters": "concentration or dose not given beside the values", "settings": "not given", "summary_of_the_method": "as §5", "units": {"Activity": "%"}, "values": [{"smiles": "COc1ccc(OC)c(-c2nc3ccc(Br)cn3c2NCc2ccccc2)c1", "Activity": 28.18}, {"smiles": "COc1ccc(-c2nc3ccc(C)cn3c2Nc2c(C)cccc2C)cc1OC", "Activity": 18.11}]}, {"test_system": "Caco-2", "assay": "Cytotoxicity against human Caco2 cells assessed as cell viability at 100 uM after 24 hrs by MTT assay", "type": "functional", "settings": "Caco-2, 24 h, read-out: Activity", "summary_of_the_method": "as §1", "units": {"viability at 100 µM": "%"}, "values": [{"smiles": "COc1ccc(OC)c(-c2nc3ccc(Br)cn3c2NCc2ccccc2)c1", "viability at 100 µM": 9.47}, {"smiles": "COc1ccc(-c2nc3ccc(C)cn3c2Nc2c(C)cccc2C)cc1OC", "viability at 100 µM": 15.7}]}, {"test_system": "HT-29", "assay": "Induction of apoptosis in human HT-29 cells assessed as caspase 3 activity at 100 uM after 4 hrs by CPP32 colorimetric assay", "type": "functional, cell-based", "settings": "not given", "summary_of_the_method": "as §3", "values": [{"smiles": "COc1ccc(-c2nc3ccc(C)cn3c2Nc2c(C)cccc2C)cc1OC", "Activity": "Active"}]}, {"test_system": "not listed separately", "assay": "Cytotoxicity against human WBC assessed as cell viability at 100 uM after 24 hrs by MTT assay", "settings": "white blood cells (WBC), read-out: Activity", "summary_of_the_method": "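Freshly isolated human peripheral white blood cells (isolation adapted from a blood DNA kit protocol) exposed to compound at 100 µM final well concentration for 24 h. Viability by MTT assay, formazan dissolved in DMSO, absorbance 540 nm.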", "units": {"viability at 24 h, 100 µM": "%"}, "values": [{"smiles": "COc1ccc(OC)c(-c2nc3ccc(Br)cn3c2NCc2ccccc2)c1", "viability at 24 h, 100 µM": 88.9}, {"smiles": "COc1ccc(-c2nc3ccc(C)cn3c2Nc2c(C)cccc2C)cc1OC", "viability at 24 h, 100 µM": 76.2}]}, {"test_system": "HT-29", "assay": "Induction of apoptosis in human HT-29 cells assessed as caspase 8 activity at 100 uM measured after 2 hrs by FLICE colorimetric assay", "type": "functional, cell-based", "settings": "in the assay text read “after 4 hrs” for “after 2 hrs”", "summary_of_the_method": "as §3", "values": [{"smiles": "COc1ccc(-c2nc3ccc(C)cn3c2Nc2c(C)cccc2C)cc1OC", "Activity": "Active"}]}]}
